# Reference: ChEMBL document CHEMBL1938298, “Synthesis and characterization of [¹²⁵I]2-iodo N-[(S)-{(S)-1-methylpiperidin-2-yl}(phenyl)methyl]3-trifluoromethyl-benzamide as novel imaging probe for glycine transporter 1” (Bioorg Med Chem, 2011)
# Activity calls are given as the source filed them. The rule behind the calls is not given here.
# Tests used:
# Mus musculus [1] = assay: In vivo binding affinity to GlyT1 in ddY mouse brain hippocampus at 33.3 kBq, iv after 30 mins in presence of SSR504734 2 mg/kg, iv administered 15 mins prior to compound administration relative to control; assay type: functional, organism-based; parameters: dose 2 mg/kg; conditions: tested as the 125I-labelled form
# Outline: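 Blocking study in male ddY mice (6 weeks, 30–35 g). The blocker (2 mg/kg in 30% DMSO/saline) was injected i.v. 15 min before about 33.3 kBq [125I]tracer i.v.; mice were killed at 30 or 60 min. Brains were divided into cortex, corpus callosum, hippocampus, thalamus, midbrain, medulla and cerebellum, weighed and gamma-counted as % dose/g. Values are mean ± SD, n = 5–6, compared to control by Kruskal–Wallis with Dunn's post-test.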
# [2] = biological target: T1, Sodium- and chloride-dependent glycine transporter 1 (Rattus norvegicus) (UniProt P28572); assay: Binding affinity to GlyT1 in rat brain corpus callosum at 0.03 to 0.04 nM preincubated for 20 mins in binding buffer before compound addition measured after 30 mins by autoradiography in presence of 10 mM GlyT1 substrate glycine relative to control; assay type: tissue-based; conditions: tested as the 125I-labelled form
# T1 sequence (whole entry): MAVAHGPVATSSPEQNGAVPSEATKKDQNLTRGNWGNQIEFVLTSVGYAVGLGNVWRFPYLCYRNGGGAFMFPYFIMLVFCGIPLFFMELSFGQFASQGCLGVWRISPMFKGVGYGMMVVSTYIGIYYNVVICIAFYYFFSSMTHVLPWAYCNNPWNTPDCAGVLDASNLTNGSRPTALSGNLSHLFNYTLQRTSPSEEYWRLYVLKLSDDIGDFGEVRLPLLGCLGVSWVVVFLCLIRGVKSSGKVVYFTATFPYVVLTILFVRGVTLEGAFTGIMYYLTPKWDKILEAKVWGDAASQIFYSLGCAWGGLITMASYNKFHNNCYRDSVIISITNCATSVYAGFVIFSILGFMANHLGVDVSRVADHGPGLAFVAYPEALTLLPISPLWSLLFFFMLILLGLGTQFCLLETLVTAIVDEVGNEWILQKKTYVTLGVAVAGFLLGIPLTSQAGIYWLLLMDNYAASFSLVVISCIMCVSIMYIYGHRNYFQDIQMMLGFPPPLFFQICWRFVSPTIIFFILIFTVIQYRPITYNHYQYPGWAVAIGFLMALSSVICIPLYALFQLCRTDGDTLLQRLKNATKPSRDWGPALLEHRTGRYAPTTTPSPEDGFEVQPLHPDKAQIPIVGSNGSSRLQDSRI
# Outline: (§1)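 Rat brain sagittal sections (20 µm) preincubated 20 min at 25 °C in Tris-HCl buffer pH 7.5 (NaCl, KCl, MgCl2, CaCl2), then 30 min at 25 °C with [125I] tracer (100 kBq, 0.03–0.04 nM) plus competitor (10 µM; glycine 1 or 10 mM). Cold washes, imaging plate 3 days, ROI PSL minus background per mm². % control from ≥triplicate slices, three rats.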
# Mus musculus [3] = assay: In vivo binding affinity to GlyT1 in ddY mouse brain striatum at 33.3 kBq, iv after 30 mins in presence of nonradioactive compound 2 mg/kg, iv administered 15 mins prior to compound administration relative to control; assay type: functional, organism-based; parameters: dose 2 mg/kg; conditions: tested as the 125I-labelled form
# [4] = biological target: T1, Sodium- and chloride-dependent glycine transporter 1 (Rattus norvegicus); assay: Binding affinity to GlyT1 in rat brain cerebral cortex at 0.03 to 0.04 nM preincubated for 20 mins in binding buffer before compound addition measured after 30 mins by autoradiography in presence of 0.01 mM NMDA receptor glycine site antagonist L-701,324 relative to control; assay type: tissue-based; conditions: tested as the 125I-labelled form; outline: as §1
# [5] = biological target: T1, Sodium- and chloride-dependent glycine transporter 1 (Rattus norvegicus); assay: Binding affinity to GlyT1 in rat brain striatum at 0.03 to 0.04 nM preincubated for 20 mins in binding buffer before compound addition measured after 30 mins by autoradiography relative to control; assay type: tissue-based; conditions: tested as the 125I-labelled form
# [6] = biological target: T1, Sodium- and chloride-dependent glycine transporter 1 (Rattus norvegicus); assay: Binding affinity to GlyT1 in rat brain corpus callosum at 0.03 to 0.04 nM preincubated for 20 mins in binding buffer before compound addition measured after 30 mins by autoradiography in presence of 0.01 mM GlyT1 inhibitor SSR504734 relative to control; assay type: tissue-based; conditions: tested as the 125I-labelled form; outline: as §1
# [7] = biological target: T1, Sodium- and chloride-dependent glycine transporter 1 (Rattus norvegicus); assay: Binding affinity to GlyT1 in rat brain hippocampus at 0.03 to 0.04 nM preincubated for 20 mins in binding buffer before compound addition measured after 30 mins by autoradiography in presence of 0.01 mM GlyT1 inhibitor SSR504734 relative to control; assay type: tissue-based; conditions: tested as the 125I-labelled form; outline: as §1
# Lung = assay: Drug uptake in ddY mouse lung at 11.1 kBq, iv after 0.5 min by gamma counting; assay type: ADME, organism-based; conditions: in vivo
# Outline: (§2)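 Male ddY mice (6 weeks, 30–35 g) were given about 11.1 kBq of [125I]tracer in 0.1 mL i.v. via the tail vein. At each time point the animals were killed and organs dissected, weighed and gamma-counted. Uptake is expressed as % injected dose per gram of tissue, mean ± SD, n = 5–6.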
# Heart = assay: Drug uptake in ddY mouse heart at 11.1 kBq, iv after 60 min by gamma counting; assay type: ADME, organism-based; conditions: in vivo, 1 h
# Outline: (§3)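 Male ddY mice (6 weeks, 30–35 g) received about 11.1 kBq [125I]tracer in 0.1 mL i.v. via tail vein. Killed at set times, organs dissected and weighed, radioactivity gamma counted. Reported as % injected dose/g tissue, mean ± SD, n = 5–6.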
# [8] = Metabolic stability in ddY mouse brain assessed as compound remaining at 185 kBq after 30 mins by radio-TLC; assay type: ADME, tissue-based; conditions: read-out: Stability
# Liver [9] = assay: Drug uptake in ddY mouse liver at 11.1 kBq, iv after 180 min by gamma counting; assay type: ADME, organism-based; conditions: in vivo, 3 h; outline: as §2
# Liver [10] = assay: Drug uptake in ddY mouse liver at 11.1 kBq, iv after 60 min by gamma counting; assay type: ADME, organism-based; conditions: in vivo, 1 h; outline: as §2
# Brain = assay: Drug uptake in ddY mouse brain at 11.1 kBq, iv after 0.5 min by gamma counting; assay type: ADME, organism-based; conditions: in vivo; outline: as §3
# Intestine = assay: Drug uptake in ddY mouse intestine at 11.1 kBq, iv after 30 min by gamma counting; assay type: ADME, organism-based; conditions: in vivo, 0.5 h; outline: as §3
# Mus musculus [11] = assay: In vivo binding affinity to GlyT1 in ddY mouse brain thalamus at 33.3 kBq, iv after 60 mins in presence of nonradioactive compound 2 mg/kg, iv administered 15 mins prior to compound administration relative to control; assay type: functional
# Mus musculus [12] = assay: In vivo binding affinity to GlyT1 in ddY mouse brain medullary region at 33.3 kBq, iv after 30 mins in presence of N-Me-SSR504734 2 mg/kg, iv administered 15 mins prior to compound administration relative to control; assay type: functional, Medulla of organ
# Outline: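 Male ddY mice (6 W, 30–35 g) were given [125I]5 (ca. 33.3 kBq, 0.1 mL) iv via tail vein. Blocker (2 mg/kg in 30% DMSO/saline) was given iv 15 min before the tracer. Mice were killed 30 or 60 min after injection and the brain regions were dissected and weighed. Gamma counting gave % dose/g, compared with control; n = 5–6.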
# Spleen = assay: Drug uptake in ddY mouse spleen at 11.1 kBq, iv after 0.5 min by gamma counting; assay type: ADME, organism-based; conditions: in vivo; outline: as §2
# Blood = assay: Drug uptake in ddY mouse blood at 11.1 kBq, iv after 60 min by gamma counting; assay type: ADME, organism-based; conditions: in vivo, 1 h; outline: as §3
# Nucleic Acid = assay: Ratio of drug level in brain to blood in ddY mouse at 11.1 kBq, iv after 180 min by gamma counting; assay type: ADME, organism-based; conditions: 3 h
Activity [2],Activity [4],Activity [5],Activity [6],Activity [7],Drug uptake (Lung),Drug uptake (Heart),remaining at 0.5 h [8],Drug uptake (Liver [9]),Drug uptake (Liver [10]),Drug uptake (Brain),Drug uptake (Intestine),Drug uptake (Spleen),Drug uptake (Blood),Ratio (Nucleic Acid),Compound,Activity (Mus musculus [1]),Activity (Mus musculus [3]),Activity (Mus musculus [11]),Activity (Mus musculus [12])
39.6%,92.5%,inactive,21.8%,46.3%,–,–,–,–,–,–,–,–,–,–,CN1CCCC[C@H]1[C@@H](NC(=O)c1cccc(C(F)(F)F)c1I)c1ccccc1,inactive,Active,–,–
–,–,–,–,–,17.19 % ID/g,2.79 % ID/g,90%,15.05 % ID/g,16.04 % ID/g,0.51 % ID/g,5.76 % ID/g,0.97 % ID/g,0.8 % ID/g,0.85,CN1CCCC[C@H]1[C@@H](NC(=O)c1cccc(C(F)(F)F)c1[125I])c1ccccc1,–,–,58%,59%
